Test results reported in ChEMBL document CHEMBL1926643, “Synthesis, anti-inflammatory activity and molecular docking studies of 2,5-diarylfuran amino acid derivatives” (Eur J Med Chem, 2012).
Activity calls are given as the source filed them. The calls are words filed in the database; no cut-off is given here.

System: not listed separately
Experiment: Cytotoxicity against Wistar rat neutrophils assessed as reduction in cell viability at 10 nM after 18 hrs by trypan blue staining method
Format: cell-based
Conditions: neutrophil, 0.01 µM
Summary of the method: (§1)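 Neutrophils were elicited in male Wistar rats by intraperitoneal oyster glycogen (1%, 10 mL) and harvested after 4 h. Cells were exposed to compound at 1, 10, 100 or 1000 nM, with or without LPS, for 18 h in RPMI1640 with 10% FBS. Viability was scored by trypan blue staining against medium-only controls.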

Compound | Activity
COc1ccc(-c2ccc(-c3cccc(NC(=O)[C@H](CSCc4ccccc4)NC(=O)OCc4ccccc4)c3)o2)cc1 | Non-toxic
COc1ccc(-c2ccc(-c3cccc(NC(=O)[C@@H]4CCCN4C(=O)OC(C)(C)C)c3)o2)cc1 | Non-toxic
COc1ccc(-c2ccc(-c3cccc(NC(=O)[C@H](Cc4ccccc4)NC(=O)OC(C)(C)C)c3)o2)cc1 | Non-toxic
COc1ccc(-c2ccc(-c3cccc(NC(=O)[C@@H](NC(=O)OC(C)(C)C)C(C)C)c3)o2)cc1 | Non-toxic

System: Neutrophil
Experiment: Antiinflammatory activity in Wistar rat neutrophils assessed as decrease in PGE2 level at 10 nM after 18 hrs by EIA
Format: functional, cell-based
Conditions: not given
Summary of the method: (§2)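 Neutrophils were taken from male Wistar rats 4 h after intraperitoneal oyster glycogen (1%, 10 mL). Cells were cultured in RPMI1640 with 10% FBS, with compound at 10 nM, with or without LPS, for 18 h. PGE₂ in the culture supernatant was quantified by EIA. Data are the mean ± s.e.m. of cells from four animals, compared against medium-only control cells.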

Compound | Activity
Cc1ccc(-c2cc(C(F)(F)F)nn2-c2ccc(S(N)(=O)=O)cc2)cc1 | inactive
COc1ccc(-c2ccc(-c3cccc(NC(=O)[C@H](CSCc4ccccc4)NC(=O)OCc4ccccc4)c3)o2)cc1 | inactive
COc1ccc(-c2ccc(-c3cccc(NC(=O)[C@@H]4CCCN4C(=O)OC(C)(C)C)c3)o2)cc1 | inactive
COc1ccc(-c2ccc(-c3cccc(NC(=O)[C@H](Cc4ccccc4)NC(=O)OC(C)(C)C)c3)o2)cc1 | inactive
COc1ccc(-c2ccc(-c3cccc(NC(=O)[C@@H](NC(=O)OC(C)(C)C)C(C)C)c3)o2)cc1 | inactive

System: Neutrophil
Experiment: Antiinflammatory activity in Wistar rat neutrophils assessed as decrease in LPS-induced PGE2 secretion at 10 nM after 18 hrs by EIA
Format: functional, cell-based
Conditions: not given
Summary of the method: as §2

Compound | Activity
Cc1ccc(-c2cc(C(F)(F)F)nn2-c2ccc(S(N)(=O)=O)cc2)cc1 | Active
COc1ccc(-c2ccc(-c3cccc(NC(=O)[C@H](CSCc4ccccc4)NC(=O)OCc4ccccc4)c3)o2)cc1 | inactive
COc1ccc(-c2ccc(-c3cccc(NC(=O)[C@@H]4CCCN4C(=O)OC(C)(C)C)c3)o2)cc1 | Active
COc1ccc(-c2ccc(-c3cccc(NC(=O)[C@H](Cc4ccccc4)NC(=O)OC(C)(C)C)c3)o2)cc1 | inactive
COc1ccc(-c2ccc(-c3cccc(NC(=O)[C@@H](NC(=O)OC(C)(C)C)C(C)C)c3)o2)cc1 | inactive

Target: T1, Prostaglandin G/H synthase 1 (Rattus norvegicus) (UniProt Q63921)
T1 sequence (whole entry): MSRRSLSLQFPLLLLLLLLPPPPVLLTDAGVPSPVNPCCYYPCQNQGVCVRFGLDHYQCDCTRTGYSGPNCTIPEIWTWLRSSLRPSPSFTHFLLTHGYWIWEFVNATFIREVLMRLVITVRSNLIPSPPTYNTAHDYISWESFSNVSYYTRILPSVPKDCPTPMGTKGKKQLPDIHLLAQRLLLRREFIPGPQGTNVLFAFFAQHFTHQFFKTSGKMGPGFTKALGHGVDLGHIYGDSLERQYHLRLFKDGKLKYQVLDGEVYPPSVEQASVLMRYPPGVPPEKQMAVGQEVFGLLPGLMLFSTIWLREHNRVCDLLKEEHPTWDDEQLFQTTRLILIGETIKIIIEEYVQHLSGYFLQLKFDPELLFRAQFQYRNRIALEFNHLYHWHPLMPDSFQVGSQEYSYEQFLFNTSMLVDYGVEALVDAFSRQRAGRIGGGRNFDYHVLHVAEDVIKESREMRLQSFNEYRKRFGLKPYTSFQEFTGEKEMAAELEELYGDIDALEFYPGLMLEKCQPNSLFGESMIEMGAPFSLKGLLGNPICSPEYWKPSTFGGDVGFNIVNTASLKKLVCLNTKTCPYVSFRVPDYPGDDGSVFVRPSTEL
Experiment: Inhibition of COX-1 in rat leukocytes assessed as reduction in PGE2 production from arachidonic acid at 10 nM preincubated for 10 mins by EIA
Format: cell-based
Conditions: not given

Compound | inhibition
COc1ccc(-c2ccc(-c3cccc(NC(=O)[C@H](COC(=O)c4ccccc4)NC(=O)OC(C)(C)C)c3)o2)cc1 | inactive
COc1ccc(-c2ccc(-c3cccc(NC(=O)[C@H](CSCc4ccccc4)NC(=O)OCc4ccccc4)c3)o2)cc1 | inactive
COc1ccc(-c2ccc(-c3cccc(NC(=O)[C@@H]4CCCN4C(=O)OC(C)(C)C)c3)o2)cc1 | inactive
COc1ccc(-c2ccc(-c3cccc(NC(=O)CNC(=O)OC(C)(C)C)c3)o2)cc1 | inactive
COc1ccc(-c2ccc(-c3cccc(NC(=O)[C@H](CCSC)NC(=O)OC(C)(C)C)c3)o2)cc1 | inactive
COc1ccc(-c2ccc(-c3cccc(NC(=O)[C@H](Cc4ccccc4)NC(=O)OC(C)(C)C)c3)o2)cc1 | inactive
COc1ccc(-c2ccc(-c3cccc(NC(=O)[C@H](CC(C)C)NC(=O)OC(C)(C)C)c3)o2)cc1 | inactive
COc1ccc(-c2ccc(-c3cccc(NC(=O)[C@@H](NC(=O)OC(C)(C)C)C(C)C)c3)o2)cc1 | inactive
COc1ccc(-c2ccc(-c3cccc(NC(=O)[C@H](C)NC(=O)OC(C)(C)C)c3)o2)cc1 | inactive
COc1ccc(-c2ccc(-c3cccc(NC(=O)[C@H](CCC(=O)OC(C)(C)C)NC(=O)OCC4c5ccccc5-c5ccccc54)c3)o2)cc1 | inactive
COc1ccc(-c2ccc(-c3cccc(NC(=O)[C@H](CCCNC(=N)NS(=O)(=O)c4ccc(C)cc4)NC(=O)OC(C)(C)C)c3)o2)cc1 | inactive

System: not listed separately
Experiment: Cytotoxicity against LPS-stimulated Wistar rat neutrophils assessed as reduction in cell viability at 10 nM after 18 hrs by trypan blue staining method
Format: cell-based
Conditions: neutrophil, 0.01 µM
Summary of the method: as §1

Compound | Activity
COc1ccc(-c2ccc(-c3cccc(NC(=O)[C@H](CSCc4ccccc4)NC(=O)OCc4ccccc4)c3)o2)cc1 | Non-toxic
COc1ccc(-c2ccc(-c3cccc(NC(=O)[C@@H]4CCCN4C(=O)OC(C)(C)C)c3)o2)cc1 | Non-toxic
COc1ccc(-c2ccc(-c3cccc(NC(=O)[C@H](Cc4ccccc4)NC(=O)OC(C)(C)C)c3)o2)cc1 | Non-toxic
COc1ccc(-c2ccc(-c3cccc(NC(=O)[C@@H](NC(=O)OC(C)(C)C)C(C)C)c3)o2)cc1 | Non-toxic
